Results from ChEMBL document CHEMBL3856229, “Hybrid Antibiotic Overcomes Resistance in P. aeruginosa by Enhancing Outer Membrane Penetration and Reducing Efflux” (J Med Chem, 2016).
Converted amounts (≈) assume the structure as drawn.

Key:
[1] = tested on: Staphylococcus aureus; experiment: Antibacterial activity against Staphylococcus aureus ATCC 29213 after 24 hrs by microtitre broth dilution method; format: functional; details: ATCC 29213, 24 h
[2] = tested on: Staphylococcus aureus; experiment: Antibacterial activity against methicillin-resistant Staphylococcus aureus ATCC 33592 after 24 hrs by microtitre broth dilution method; format: functional; details: ATCC 33592, 24 h
[3] = tested on: Staphylococcus epidermidis; experiment: Antibacterial activity against methicillin-susceptible Staphylococcus epidermidis isolate CANWARD-2008 81388 after 24 hrs by microtitre broth dilution method; format: functional; details: isolate CANWARD-2008 81388, 24 h
[4] = tested on: Staphylococcus epidermidis; experiment: Antibacterial activity against methicillin-resistant Staphylococcus epidermidis isolate CAN-ICU 61589 after 24 hrs by microtitre broth dilution method; format: functional; details: isolate CAN-ICU 61589, 24 h
[5] = tested on: Enterococcus faecalis; experiment: Antibacterial activity against Enterococcus faecalis ATCC 29212 after 24 hrs by microtitre broth dilution method; format: functional; details: ATCC 29212, 24 h
[6] = tested on: Enterococcus faecium; experiment: Antibacterial activity against Enterococcus faecium ATCC 27270 after 24 hrs by microtitre broth dilution method; format: functional; details: ATCC 27270, 24 h
[7] = tested on: Streptococcus pneumoniae; experiment: Antibacterial activity against Streptococcus pneumoniae ATCC 49619 after 24 hrs by microtitre broth dilution method; format: functional; details: ATCC 49619, 24 h
[8] = tested on: Escherichia coli; experiment: Antibacterial activity against gentamicin-resistant Escherichia coli isolate CAN-ICU 61714 after 24 hrs by microtitre broth dilution method; format: functional; details: isolate CAN-ICU 61714, 24 h
[9] = tested on: Escherichia coli; experiment: Antibacterial activity against amikacin-resistant Escherichia coli isolate CAN-ICU 63074 after 24 hrs by microtitre broth dilution method; format: functional; details: isolate CAN-ICU 63074, 24 h
[10] = tested on: Escherichia coli; experiment: Antibacterial activity against gentamicin/tobramycin/ciprofloxacin-resistant Escherichia coli isolate CANWARD-2011 97615 harboring AAC3-2A after 24 hrs by microtitre broth dilution method; format: functional; details: isolate CANWARD-2011 97615, 24 h
[11] = tested on: Pseudomonas aeruginosa; experiment: Antibacterial activity against Pseudomonas aeruginosa ATCC 27853 after 24 hrs by microtitre broth dilution method; format: functional; details: ATCC 27853, 24 h
[12] = tested on: Pseudomonas aeruginosa; experiment: Antibacterial activity against gentamicin-resistant Pseudomonas aeruginosa isolate CAN-ICU 62308 after 24 hrs by microtitre broth dilution method; format: functional; details: isolate CAN-ICU 62308, 24 h
[13] = tested on: Pseudomonas aeruginosa; experiment: Antibacterial activity against gentamicin/tobramycin-resistant Pseudomonas aeruginosa isolate CANWARD-2011 96846 after 24 hrs by microtitre broth dilution method; format: functional; details: isolate CANWARD-2011 96846, 24 h
[14] = tested on: Stenotrophomonas maltophilia; experiment: Antibacterial activity against Stenotrophomonas maltophilia isolate CAN-ICU 62584 after 24 hrs by microtitre broth dilution method; format: functional; details: isolate CAN-ICU 62584, 24 h
[15] = tested on: Acinetobacter baumannii; experiment: Antibacterial activity against Acinetobacter baumannii isolate CAN-ICU 63169 after 24 hrs by microtitre broth dilution method; format: functional; details: isolate CAN-ICU 63169, 24 h
[16] = tested on: Klebsiella pneumoniae; experiment: Antibacterial activity against Klebsiella pneumoniae ATCC 13883 after 24 hrs by microtitre broth dilution method; format: functional; details: ATCC 13883, 24 h
[17] = tested on: Pseudomonas aeruginosa; experiment: Antibacterial activity against multidrug/extremely drug-resistant/colistin-susceptible Pseudomonas aeruginosa isolate 259-96918; format: functional
[18] = tested on: Pseudomonas aeruginosa; experiment: Antibacterial activity against multidrug/extremely drug-resistant/colistin-susceptible Pseudomonas aeruginosa isolate 260-97103; format: functional
[19] = tested on: Pseudomonas aeruginosa; experiment: Antibacterial activity against multidrug/extremely drug-resistant/colistin-susceptible Pseudomonas aeruginosa isolate 262-101856; format: functional
[20] = tested on: Pseudomonas aeruginosa; experiment: Antibacterial activity against multidrug/extremely drug-resistant/colistin-susceptible Pseudomonas aeruginosa isolate 264-104354; format: functional
[21] = tested on: Pseudomonas aeruginosa; experiment: Antibacterial activity against Pseudomonas aeruginosa PAO1; format: functional
[22] = tested on: Escherichia coli; experiment: Antibacterial activity against Escherichia coli ATCC 25922 after 24 hrs by microtitre broth dilution method; format: functional; details: ATCC 25922, 24 h
[23] = Inhibition of Pseudomonas aeruginosa DNA gyrase A assessed as inhibition of DNA supercoiling using PBR322 DNA as substrate after 30 mins by SYBR Gold staining based agarose gel electrophoresis
[24] = Inhibition of circular DNA translation in Escherichia coli S30 extract after 60 mins by luciferase reporter gene assay
Method in brief: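 Translation was run in an E. coli S30 extract with a luciferase read-out. Luminescence is expressed as a percentage of the no-antibiotic control, taken as 100%.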

[25] = tested on: Pseudomonas aeruginosa; experiment: Antibacterial activity against multidrug-resistant/tobramycin-susceptible Pseudomonas aeruginosa isolate 86052; format: functional
[26] = tested on: Pseudomonas aeruginosa; experiment: Antibacterial activity against multidrug/extremely drug-resistant/colistin-susceptible Pseudomonas aeruginosa isolate 100036; format: functional
[27] = tested on: Pseudomonas aeruginosa; experiment: Antibacterial activity against multidrug/extremely drug-resistant/colistin-susceptible Pseudomonas aeruginosa isolate 101885; format: functional
[28] = tested on: Pseudomonas aeruginosa; experiment: Antibacterial activity against pandrug-resistant Pseudomonas aeruginosa isolate 91433; format: functional
[29] = tested on: Pseudomonas aeruginosa; experiment: Antibacterial activity against pandrug-resistant Pseudomonas aeruginosa isolate 101243; format: functional
[30] = tested on: Pseudomonas aeruginosa; experiment: Antibacterial activity against multidrug-resistant/tobramycin-susceptible Pseudomonas aeruginosa isolate 86053; format: functional
[31] = tested on: Pseudomonas aeruginosa; experiment: Antibacterial activity against multidrug-resistant/tobramycin-susceptible Pseudomonas aeruginosa isolate 86067; format: functional
[32] = tested on: Pseudomonas aeruginosa; experiment: Antibacterial activity against multidrug-resistant/tobramycin-susceptible Pseudomonas aeruginosa isolate 86079; format: functional
[33] = tested on: Pseudomonas aeruginosa; experiment: Antibacterial activity against multidrug-resistant/tobramycin-susceptible Pseudomonas aeruginosa isolate 86141; format: functional
[34] = tested on: Pseudomonas aeruginosa; experiment: Antibacterial activity against multidrug-resistant/tobramycin-susceptible Pseudomonas aeruginosa isolate 92014; format: functional
[35] = tested on: Pseudomonas aeruginosa; experiment: Antibacterial activity against multidrug-resistant/tobramycin-susceptible Pseudomonas aeruginosa isolate 79199; format: functional
[36] = tested on: Pseudomonas aeruginosa; experiment: Antibacterial activity against multidrug-resistant/tobramycin-susceptible Pseudomonas aeruginosa isolate 80621; format: functional
[37] = tested on: Pseudomonas aeruginosa; experiment: Antibacterial activity against multidrug-resistant/tobramycin-susceptible Pseudomonas aeruginosa isolate 83182; format: functional
[38] = tested on: Pseudomonas aeruginosa; experiment: Antibacterial activity against multidrug-resistant/tobramycin-susceptible Pseudomonas aeruginosa isolate 84745; format: functional
[39] = tested on: Pseudomonas aeruginosa; experiment: Antibacterial activity against multidrug-resistant/tobramycin-susceptible Pseudomonas aeruginosa isolate 85322; format: functional
[40] = tested on: Pseudomonas aeruginosa; experiment: Antibacterial activity against multidrug-resistant/tobramycin-susceptible Pseudomonas aeruginosa isolate 108590; format: functional

COc1c(N2C[C@@H]3CCCN(CCCCCCCCCCCCOC[C@H]4O[C@H](O[C@@H]5[C@@H](O)[C@H](O[C@H]6O[C@H](CN)[C@@H](O)C[C@H]6N)[C@@H](N)C[C@H]5N)[C@H](O)[C@@H](N)[C@@H]4O)[C@@H]3C2)c(F)cc2c(=O)c(C(=O)O)cn(C3CC3)c12.Cl.Cl.Cl.Cl.Cl
MIC [1]: 16 µg/mL | MIC [2]: 16 µg/mL | MIC [3]: 8 µg/mL | MIC [4]: 8 µg/mL | MIC [5]: 32 µg/mL | MIC [6]: 16 µg/mL | MIC [7]: 64 µg/mL | MIC [8]: 64 µg/mL | MIC [9]: 64 µg/mL | MIC [10]: 128 µg/mL | MIC [11]: 64 µg/mL | MIC [12]: 32 µg/mL | MIC [13]: 64 µg/mL | MIC [14]: > 128 µg/mL | MIC [15]: > 128 µg/mL | MIC [16]: 16 µg/mL | MIC [17]: > 32 µg/mL | MIC [18]: 32 µg/mL | MIC [19]: > 32 µg/mL | MIC [20]: > 32 µg/mL | MIC [21]: > 32 µg/mL | MIC [22]: 16 µg/mL | IC50 [23]: 2600 nM

COc1c(N2C[C@@H]3CCCN(CCCCCCCCCCCCO[C@H]4[C@@H](O[C@@H]5[C@@H](O)[C@H](O[C@H]6O[C@H](CN)[C@@H](O)C[C@H]6N)[C@@H](N)C[C@H]5N)O[C@H](CO)[C@@H](O)[C@@H]4N)[C@@H]3C2)c(F)cc2c(=O)c(C(=O)O)cn(C3CC3)c12.Cl.Cl.Cl.Cl.Cl
MIC [1]: 4 µg/mL | MIC [2]: 8 µg/mL | MIC [3]: 2 µg/mL | MIC [4]: 8 µg/mL | MIC [5]: 32 µg/mL | MIC [6]: 16 µg/mL | MIC [7]: 32 µg/mL | MIC [8]: 64 µg/mL | MIC [9]: 32 µg/mL | MIC [10]: 128 µg/mL | MIC [11]: 16 µg/mL | MIC [12]: 128 µg/mL | MIC [13]: > 128 µg/mL | MIC [14]: > 128 µg/mL | MIC [15]: 128 µg/mL | MIC [16]: 4 µg/mL | MIC [17]: > 32 µg/mL | MIC [18]: > 32 µg/mL | MIC [19]: 32 µg/mL | MIC [20]: 32 µg/mL | MIC [21]: > 32 µg/mL | MIC [22]: 4 µg/mL | IC50 [24]: 130 nM | IC50 [23]: 2100 nM

NCC[C@H](O)C(=O)N[C@@H]1C[C@H](N)[C@@H](O[C@H]2O[C@H](CN)[C@@H](O)[C@H](O)[C@H]2O)[C@H](O)[C@H]1O[C@H]1O[C@H](CO)[C@@H](O)[C@H](N)[C@H]1O [AMIKACIN]
MIC [9]: 32 µg/mL (≈ 54.6 µM)

Cc1nnc(SCC2=C(C(=O)O)N3C(=O)[C@@H](NC(=O)Cn4cnnn4)[C@H]3SC2)s1 [CEFAZOLIN]
MIC [4]: > 32 µg/mL

CO/N=C(\C(=O)N[C@@H]1C(=O)N2C(C(=O)[O-])=C(C[N+]3(C)CCCC3)CS[C@H]12)c1csc(N)n1 [CEFEPIME]
MIC [25]: 16 µg/mL (≈ 33.3 µM) | MIC [26]: 4 µg/mL (≈ 8.32 µM) | MIC [27]: 8 µg/mL (≈ 16.6 µM) | MIC [17]: > 64 µg/mL | MIC [18]: 16 µg/mL (≈ 33.3 µM) | MIC [19]: 32 µg/mL (≈ 66.6 µM) | MIC [20]: 32 µg/mL (≈ 66.6 µM) | MIC [28]: 16 µg/mL (≈ 33.3 µM) | MIC [29]: 64 µg/mL (≈ 133 µM) | MIC [30]: 64 µg/mL (≈ 133 µM) | MIC [31]: 64 µg/mL (≈ 133 µM) | MIC [32]: 32 µg/mL (≈ 66.6 µM) | MIC [33]: 16 µg/mL (≈ 33.3 µM) | MIC [34]: 16 µg/mL (≈ 33.3 µM) | MIC [35]: 32 µg/mL (≈ 66.6 µM) | MIC [36]: 8 µg/mL (≈ 16.6 µM) | MIC [37]: 16 µg/mL (≈ 33.3 µM) | MIC [38]: 16 µg/mL (≈ 33.3 µM) | MIC [39]: 16 µg/mL (≈ 33.3 µM)

CC(C)(O/N=C(\C(=O)N[C@@H]1C(=O)N2C(C(=O)[O-])=C(C[n+]3ccccc3)CS[C@H]12)c1csc(N)n1)C(=O)O [CEFTAZIDIME]
MIC [25]: > 32 µg/mL | MIC [30]: > 32 µg/mL | MIC [31]: > 32 µg/mL | MIC [32]: > 32 µg/mL | MIC [33]: > 32 µg/mL | MIC [34]: > 32 µg/mL | MIC [40]: 32 µg/mL (≈ 58.5 µM) | MIC [35]: 32 µg/mL (≈ 58.5 µM) | MIC [36]: > 32 µg/mL | MIC [37]: > 32 µg/mL | MIC [38]: > 32 µg/mL | MIC [39]: > 32 µg/mL
